Published values from different studies.
Target: Serine/threonine-protein kinase TAO3 (TAOK3, Homo sapiens, UniProt Q9H2K8)
Sequence (Q9H2K8 1-898, as in one of the studies): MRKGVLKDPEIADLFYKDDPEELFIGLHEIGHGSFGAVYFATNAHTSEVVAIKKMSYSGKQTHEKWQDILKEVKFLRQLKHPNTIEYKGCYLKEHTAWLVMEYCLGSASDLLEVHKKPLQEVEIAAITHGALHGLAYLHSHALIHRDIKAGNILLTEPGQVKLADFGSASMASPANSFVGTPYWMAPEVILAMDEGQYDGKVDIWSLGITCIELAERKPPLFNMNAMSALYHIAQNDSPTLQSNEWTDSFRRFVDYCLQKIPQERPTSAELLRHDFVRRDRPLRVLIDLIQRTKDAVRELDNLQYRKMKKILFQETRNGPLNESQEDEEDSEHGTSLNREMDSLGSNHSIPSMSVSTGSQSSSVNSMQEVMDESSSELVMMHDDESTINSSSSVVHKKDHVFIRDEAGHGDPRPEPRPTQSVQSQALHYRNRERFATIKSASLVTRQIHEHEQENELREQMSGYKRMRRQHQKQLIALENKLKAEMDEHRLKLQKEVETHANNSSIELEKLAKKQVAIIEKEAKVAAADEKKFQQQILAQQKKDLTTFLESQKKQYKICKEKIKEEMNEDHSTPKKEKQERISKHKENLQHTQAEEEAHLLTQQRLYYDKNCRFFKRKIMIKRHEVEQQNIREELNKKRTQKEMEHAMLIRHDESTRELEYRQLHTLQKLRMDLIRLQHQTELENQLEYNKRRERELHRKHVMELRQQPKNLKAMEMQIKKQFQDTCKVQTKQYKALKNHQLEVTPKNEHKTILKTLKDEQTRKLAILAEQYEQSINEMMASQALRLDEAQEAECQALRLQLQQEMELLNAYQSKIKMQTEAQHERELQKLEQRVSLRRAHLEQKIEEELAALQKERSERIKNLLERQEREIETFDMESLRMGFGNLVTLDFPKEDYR

Compound | effect on | method | tested at | remaining binding
Cn1cc(Cl)c2c(Oc3c(F)cc(Nc4cc(Cl)nc(N)n4)cc3F)ccnc21 | cell-free assay | competition with immobilised ligand | 0.1 µM | 100%
CN(CCCC(F)(F)F)c1nccc(-c2cnn3ncccc23)n1 | binding | – | 1 µM | 61%
COc1cnc(Nc2cccc(S(N)(=O)=O)c2)nc1N1CCN(c2ccccc2)CC1 | binding | competition with immobilised ligand | 1 µM | 85%
C[C@@H](c1ccc(-n2cnc3c(N)ncnc32)cc1)N1CCc2nn(C)c(Cc3ccccc3)c2C1=O | binding | competition with immobilised ligand | 0.1 µM | 77%
O=C(c1ccc(Nc2nccc(-c3cc4ccccc4s3)n2)cc1)N1CCC(N2CCCC2)CC1 | binding | competition with immobilised ligand | 1 µM | 100%
CCN1CCN(Cc2ccc(C(=O)Nc3ccc(C)c(Oc4ccc5c(c4)CC(=O)N5)c3)cc2C(F)(F)F)CC1 | binding | competition with immobilised ligand | 1 µM | 100%
O=C(NCC1CCOCC1)c1n[nH]cc1NC(=O)c1c(F)cccc1F | binding | competition with immobilised ligand | 1 µM | 45%
N[C@@H]1CCN(c2nccc(-c3cnn4ncccc34)n2)C1 | binding | – | 1 µM | 100%
c1cncc(-c2cccc(Nc3nccc(NC4CCCCC4)n3)c2)c1 | binding | competition with immobilised ligand | 10 µM | 98%
O=C(NCCCN1CCOCC1)c1ccc(Nc2ncc(Cl)c(-c3ccc(Cl)s3)n2)cc1 | binding | competition with immobilised ligand | 1 µM | 49%
CN1CCN(c2cnc3c(C4CCN(C(=O)c5ccc(OC(F)(F)F)cc5N)CC4)ncnc3c2)CC1 | cell-free assay | competition with immobilised ligand | 1 µM | 100%
C[C@@H]1CCN(c2nccc(-c3cnn4ncccc34)n2)C1 | binding | – | 1 µM | 90%
Cn1nc(C(F)(F)F)cc1-c1cnc(N2CCc3cc(S(=O)(=O)Nc4c(F)cc(Cl)cc4F)cc(N4CCCC4=O)c32)nc1 | cell-free assay | competition with immobilised ligand | 1 µM | 93%
F[C@@H]1CCN(c2nccc(-c3cnn4ncccc34)n2)C1 | binding | – | 1 µM | 55%
Nc1ncc2c(n1)-c1c([nH]c3ccc(C#CC4CC4)cc13)CCCC2 | binding | competition with immobilised ligand | 1 µM | 89%
CCC(=O)N[C@H]1CC[C@@H](C(=O)N(C)c2ccc(-c3nc4ccccc4o3)cc2)C1 | cell-free assay | competition with immobilised ligand | 1 µM | 70%
CC1CCCN1c1nccc(-c2cnn3ncccc23)n1 (stereo not shown) | binding | – | 1 µM | 48%
O=C(c1ccc(Nc2ncc(Cl)c(-c3ccc(Cl)s3)n2)cc1)N1CCC(N2CCCC2)CC1 | binding | competition with immobilised ligand | 1 µM | 49%
c1cnn2ncc(-c3ccnc(N4CCC45COC5)n3)c2c1 | binding | – | 1 µM | 73%
CNCc1ccccc1-c1csc([C@@H](C)Nc2nc(C)nc3cc(OC)c(OC)cc23)c1 | cell-free assay | competition with immobilised ligand | 1 µM | 83%
COc1ccnn2ncc(-c3ccnc(N(C)C)n3)c12 | binding | – | 1 µM | 82%
C[C@@H]1CN(c2cc(-c3nn(C)c4ccc(OC5(C)CC5)cc34)ncn2)C[C@H](C)O1 | binding | competition with immobilised ligand | 1 µM | 35%
